Test results reported in ChEMBL document CHEMBL3751681, “Natural product-based synthesis of novel anti-infective isothiocyanate- and isoselenocyanate-functionalized amphilectane diterpenes” (Bioorg Med Chem Lett, 2016).
Values after ≈ are worked out from the molar mass of the structure shown.

Tests used:
Plasmodium falciparum [1] = test: Antiplasmodial activity against chloroquine-resistant Plasmodium falciparum Dd2 infected in human RBCs after 72 hrs by SYBR Green based parasite proliferation assay; format: functional, organism-based; settings: Dd2, 72 h
Method in brief: (§1)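 P. falciparum (3D7 or Dd2) grown in human O+ erythrocytes in RPMI 1640 with gentamicin, hypoxanthine, HEPES, bicarbonate, glucose, Albumax and 5% human serum. Gassed with 3% CO2, 1% O2, 96% N2 and held at 37°C. Parasites exposed to serial compound dilutions for 72 h. Parasite DNA increase read by SYBR Green fluorescence (ex 495, em 525 nm).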

[2] = system: Mycobacterium tuberculosis; test: Antimycobacterial activity against Mycobacterium tuberculosis H37Rv ATCC 27294 by microplate alamar blue assay; format: functional
Method in brief: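 Mtb H37Rv tested in the microplate Alamar blue assay; rifampicin served as positive control.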

[3] = Selectivity index, ratio of IC50 for African green monkey Vero cells to IC50 for chloroquine-resistant Plasmodium falciparum Dd2; format: toxicity, cell-based; settings: read-out: Ratio IC50
[4] = Selectivity index, ratio of IC50 for African green monkey Vero cells to IC50 for chloroquine-sensitive Plasmodium falciparum 3D7; format: toxicity, cell-based; settings: read-out: Ratio IC50
[5] = Selectivity index, ratio of IC50 for African green monkey Vero cells to MIC for Mycobacterium tuberculosis H37Rv ATCC 27294; format: toxicity, cell-based; settings: read-out: Selectivity Index
Vero = test: Cytotoxicity against African green monkey Vero cells by MTS assay; format: cell-based; settings: Chlorocebus sabaeus
Plasmodium falciparum [6] = test: Antiplasmodial activity against chloroquine-sensitive Plasmodium falciparum 3D7 infected in human RBCs after 72 hrs by SYBR Green based parasite proliferation assay; format: functional, organism-based; settings: 3D7, 72 h; method in brief: as §1

## [C-]#[N+]C(C)(C)C[C@@H]1C[C@H](C)[C@H]2CC[C@H](C)[C@@]3([N+]#[C-])CCC(=C)[C@@H]1[C@H]23 [DIISOCYANOAMPHILECTENE]
Plasmodium falciparum [1]
  IC50: 0.0031 µM
[2]
  MIC: 9.8 µM (≈ 3.18 µg/mL)
[3]
  selectivity ratio: 32200
[4]
  selectivity ratio: 83100
[5]
  selectivity ratio: 10.2

## CO[C@H]1/C=C/O[C@@]2(C)Oc3c(C)c(O)c4c(O)c(c(/C=N/N5CCN(C)CC5)c(O)c4c3C2=O)NC(=O)/C(C)=C\C=C\[C@H](C)[C@H](O)[C@@H](C)[C@@H](O)[C@@H](C)[C@H](OC(C)=O)[C@@H]1C [RIFAMPIN]
[2]
  MIC: 0.09 µM (≈ 0.0741 µg/mL)
Vero
  IC50: > 100 µM
[5]
  selectivity ratio: > 1100

## C=C1CC[C@@]2(N=C=S)[C@H]3[C@H](CC[C@@H]2C)[C@@H](C)C[C@@H](CC(C)(C)N=C=S)[C@H]13
Plasmodium falciparum [1]
  IC50: 11.6 µM
Plasmodium falciparum [6]
  IC50: 11.8 µM
[2]
  MIC: 99.1 µM (≈ 38.5 µg/mL)
Vero
  IC50: > 100 µM
[3]
  selectivity ratio: > 9
[4]
  selectivity ratio: > 8
[5]
  selectivity ratio: > 1

## C=C1CC[C@@]2(N=C=[Se])[C@H]3[C@H](CC[C@@H]2C)[C@@H](C)C[C@@H](CC(C)(C)N=C=[Se])[C@H]13
Plasmodium falciparum [1]
  IC50: 0.0066 µM
Plasmodium falciparum [6]
  IC50: 0.0025 µM
[2]
  MIC: 3.9 µM (≈ 1.88 µg/mL)
Vero
  IC50: 48.6 µM
[3]
  selectivity ratio: 7360
[4]
  selectivity ratio: 19400
[5]
  selectivity ratio: 12.4
